Tn7 DDE FP: inhibitors of Tn7 peptide binding to fibrin DD(E), primary screen, biochemical, fluorescence polarization, human fibrin, Tn7 probe; AID 720508, 2013; Fibrinogen beta chain (Homo sapiens), P02675; inhibition, % at 8.3 µM; 370,000 tested, 0.13% active; FP displacement of FITC-Tn7 peptide from fibrin DD(E); 0% = median of compound wells per plate;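 active = inhibition above the mean of compounds falling within the control limits plus 3 SD of them, cut at about 14% in these data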;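 also: 0% = plate median of compound wells and 100% = 10 µM Aha-Tn7 peptide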
Target sequence (P02675 whole entry, looked up): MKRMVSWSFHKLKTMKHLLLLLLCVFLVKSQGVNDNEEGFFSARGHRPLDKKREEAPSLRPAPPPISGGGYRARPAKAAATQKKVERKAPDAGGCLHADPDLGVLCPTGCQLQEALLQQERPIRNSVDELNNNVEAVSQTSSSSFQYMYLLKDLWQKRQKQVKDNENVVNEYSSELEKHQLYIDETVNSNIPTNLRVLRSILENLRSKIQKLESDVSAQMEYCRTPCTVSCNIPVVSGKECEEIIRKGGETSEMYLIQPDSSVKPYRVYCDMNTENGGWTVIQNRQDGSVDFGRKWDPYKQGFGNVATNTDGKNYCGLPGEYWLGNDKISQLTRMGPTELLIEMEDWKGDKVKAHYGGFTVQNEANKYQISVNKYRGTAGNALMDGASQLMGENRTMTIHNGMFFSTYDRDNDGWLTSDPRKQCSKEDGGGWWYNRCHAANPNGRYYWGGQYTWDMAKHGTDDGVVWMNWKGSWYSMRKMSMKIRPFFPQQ
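assay system = human clot-derived fibrin DD(E) complex | quantity = Fibrin-DD(E) at 2 µM final | timing = 10 min preincubation, 3 h with tracer, room temperature | signal = fluorescence polarization | measure = percent inhibition | benchmarks = high control wells with 10 µM unlabelled Aha-Tn7 peptide (full inhibition) | replicates = singlicate testing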
Tn6 DDE FP: inhibitors of Tn6 peptide binding to fibrin DD(E), primary screen, biochemical, fluorescence polarization, human fibrin, Tn6 probe; Fibrinogen beta chain (Homo sapiens), P02675; Fibrin DD(E) TRITC-Tn6 fluorescence polarization displacement; inhibition, % at 8.3 µM; 370,000 tested, 0.21% active; AID 720509, 2013;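 active = inhibition above a per-campaign cutoff: mean of compounds within control limits plus 3 SD, cut at about 15% in these data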;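 also: 0% = median of all compound wells on the plate and 100% = blocking peptide control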
CRFR2-BP ag: agonists of CRF-BP/CRF-R2 complex, primary screen, cell-based, HEK293, calcium dye fluorescence, uHTS; 350,000 tested, 0.46% active; calcium dye fluorescence (FLIPR); percent of saturating CRF peptide response; AID 588473, 2011; activation, % at 13.2 µM;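 active = activation of at least 50%, plus an integration ratio under a set limit after plate pattern correction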;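 also: plate controls were neutral control wells without compound for no effect and CRF at EC100 for full effect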
Cardiac RTF inh: cardiac RTF calcium sensitivity inhibitors, primary screen, biochemical, IANBD-TnC fluorescence, EC70 calcium | Troponin I, cardiac muscle (Homo sapiens) + Troponin T, cardiac muscle (Homo sapiens) + … | IANBD-labeled cardiac RTF, Ca2+ fluorescence | inhibition, % at 7.15 µM | 340,000 tested, 0.12% active | AID 493244, 2011;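 active = inhibition above the mean inhibition of all tested compounds plus 3 SD, cut at about 17% in these data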;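 also: assay run at fixed EC70 calcium of 1.6 mM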
CRFBP-R2 block: antagonists of CRF-BP/CRF-R2 complex, primary screen, cell-based, HEK293, calcium dye fluorescence, uHTS | CRF-induced calcium fluorescence | inhibition, % at 11.8 µM | 350,000 tested, 0.59% active;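 active = inhibition of the ligand-induced calcium signal above about 50% at the single tested concentration, limit read from the data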
RTF Ca sens act: cardiac RTF calcium sensitivity activators, primary screen, biochemical, IANBD-TnC fluorescence, EC20 calcium; 340,000 tested, 0.24% active; activation, % at 7.2 µM; Troponin I, cardiac muscle (Homo sapiens) + Troponin T, cardiac muscle (Homo sapiens) + …; IANBD-labeled TnC RTF fluorescence at EC20 calcium; 0% EC20 calcium, 100% full calcium;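 active = activation above the mean over all tested compounds plus 3 SD, cut at about 30% in these data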;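 also: rise in fluorescence read as greater calcium sensitivity of cardiac thin filaments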
Tn6 DDE ctr: counter-screen for inhibitors of Tn6 peptide binding to fibrin DD(E). shares compounds with Tn6 DDE FP. TRITC-Tn6 fluorescence polarization displacement; 0% = median of compound wells, not DMSO. inhibition, % at 8.3 µM. 680 tested, 2% active;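 active = inhibition above the mean of test compounds lying between the control limits plus 3 SD of those, cut at about 14% in these data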;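 also: 0% = median of compound wells and 100% = wells with Aha-Tn7 blocking peptide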
DDE Tn6 confirm: inhibitors of Tn6 peptide binding to fibrin DD(E), confirmation, biochemical, fluorescence polarization, human fibrin, Tn6 probe. shares compounds with Tn6 DDE FP. FP displacement of TRITC-Tn6 peptide from DD(E); 0% = per-plate median of test wells. inhibition, % at 8.3 µM. 680 tested, 10% active. AID 720631, 2013;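 active = inhibition above the mean of compounds lying within the control limits plus 3 SD, cut at about 16% in these data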;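 also: 100% = high control wells holding a competing inhibitor peptide at 10 µM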
* marks the source's active call; other numbers are inactive results; i = inactive; nt = no result given; + = active, no number. Rows were chosen to be rich in hits. Some 1.4% of all compounds tested hit in one or more screens of this group.

SMILES | Tn7 DDE FP | Tn6 DDE FP | CRFR2-BP ag | Cardiac RTF inh | CRFBP-R2 block | RTF Ca sens act | Tn6 DDE ctr | DDE Tn6 confirm
CN1C(=O)NC(c2ccccc2[N+](=O)[O-])C2=C1CCCC2=O (stereo not given) | 5.4 | 44.7* | 12.2 | -64.5 | 1.2 | 37.8* | -5.9 | 20.5*
CCCC(=O)NCc1ccc2c(c1)cc(C)n2C | -0.4 | 4.0 | 0.8 | -7.3 | -5.2 | 5.5 | nt | nt
CC(=O)c1ccc(N2CCN(CN3C(=O)CC4(CCCC4)C3=O)CC2)c(F)c1 | -9.5 | 69.6* | 0.4 | -4.2 | -4.8 | -0.3 | 8.2 | 2.5
Nc1[nH]c(C(=O)c2ccc(Br)cc2)c(-c2ccncc2)c1C(=O)c1ccccc1 | 8.0 | -5.7 | nt | nt | nt | nt | nt | nt
CN(C)c1ccc(C(=O)N2CCC2(C)C(=O)O)cc1 (stereo not given) | 0.1 | -6.8 | nt | nt | nt | nt | nt | nt
C=CCOC(=O)C1=C(C)Nc2ncnn2C1c1cc(Br)ccc1F (stereo not given) | 3.8 | -3.1 | -2.0 | -5.4 | -9.6 | 1.5 | nt | nt
CC(C)(O)C(=O)NNC(=S)Nc1cccc(C(F)(F)F)c1 | 4.8 | 17.4* | 2.3 | -3.2 | 14.9 | -0.8 | 2.7 | 2.2
O=c1c2cc(F)ccc2sn1-c1ccccc1 | 1.5 | -3.2 | 24.8 | 8.7 | 33.1 | 0.8 | nt | nt
Cc1cc([N+](=O)[O-])ccc1NCc1ccc2ccccc2c1 | 1.0 | -2.8 | 0.0 | 4.6 | 18.3 | -4.6 | nt | nt
Cc1ccc(-c2cc(-c3nnc(SCC(=O)N4CCOCC4)n3N)[nH]n2)cc1 | -1.2 | -2.6 | nt | nt | nt | nt | nt | nt
CC(C)(C)OC(=O)NCc1ccccc1/C=C/S(=O)(=O)NCCc1ccccc1 | 4.2 | 2.2 | nt | nt | nt | nt | nt | nt
COc1cccc(/C=N/n2c(N)c(S(=O)(=O)c3cccs3)c3nc4ccccc4nc32)c1 | -0.5 | 5.3 | -0.7 | -2.6 | -8.8 | 2.2 | nt | nt
O=C1CCCC(O)=C1N=Nc1c(Cl)cc(C(F)(F)F)cc1Cl | 0.5 | 43.2* | 1.7 | 3.6 | 11.0 | 0.7 | -2.5 | -8.7
Cc1cccc(NS(=O)(=O)c2ccc3[nH]c(=O)cc(C(=O)OC(C)C(=O)Nc4ccc([N+](=O)[O-])cc4)c3c2)c1 (stereo not given) | -3.7 | 49.6* | -0.4 | -3.3 | -1.0 | -0.7 | 7.7 | -2.9
CSCC[C@H](CO)NC(=O)[C@H]1O[C@@H](n2cnc3c(N)ncnc32)[C@H](O)[C@@H]1O | -3.1 | 5.1 | nt | nt | nt | nt | nt | nt
CCOc1ccccc1N(CC(=O)N1CCCC1)S(C)(=O)=O | 11.2 | 15.7* | 0.9 | 1.1 | 4.2 | -2.9 | 0.6 | 1.0
Cc1ccc(C(=O)N2[C@@H]3CN(C)C(=O)[C@@]2(Cc2ccccc2)[C@H]2C(=O)N(C)C(=O)[C@@H]32)cc1 | 7.9 | 15.9* | -0.3 | 5.1 | -1.0 | 5.6 | -2.5 | -3.3
COCCCNc1nc2c(c(=O)[nH]c(=O)n2C)n1CC(O)COc1ccccc1C (stereo not given) | 5.2 | 17.1* | -0.8 | -4.9 | -4.0 | 2.6 | -0.6 | 0.1
CC1(C(=O)NS(=O)(=O)c2cccs2)CCN1C(=O)CCc1ccc(Cl)cc1Cl (stereo not given) | 3.0 | 16.9* | nt | nt | nt | nt | 4.5 | 3.7
Cc1ccc(S(=O)(=O)NCCC(=O)OCc2ccc([N+](=O)[O-])cc2)cc1C | -1.5 | 17.6* | -0.5 | -17.3 | 20.7 | -1.8 | 5.4 | 5.4
CCOc1ccccc1NC(=O)Cn1cnc2c(cnn2-c2ccc(C)c(C)c2)c1=O | 2.0 | 1.8 | -1.6 | -5.9 | 6.5 | -1.6 | nt | nt
CC(C)C[C@H]1COc2cc(Br)ccc2S(=O)(=O)N1Cc1cn(Cc2ccco2)nn1 | 0.8 | 8.8 | nt | nt | nt | nt | nt | nt
Cc1ccccc1C(=O)N1CCC(C(=O)Nc2ccc(F)cc2)CC1 | 1.3 | 15.2* | -0.4 | 1.5 | -15.7 | 5.9 | 3.9 | -8.9
O=C(Nc1cccc(OC(F)(F)F)c1)C1Cc2c(-c3ccco3)ccnc2O1 (stereo not given) | -4.4 | -3.7 | nt | nt | nt | nt | nt | nt
Cc1nn(C)c(C)c1N1C(=O)c2cccc3c(N)ccc(c23)C1=O | 5.1 | 19.4* | 330.5* | i | -397.9 | + | 11.8 | 2.7
SMILES | Tn7 DDE FP | Tn6 DDE FP | CRFR2-BP ag | Cardiac RTF inh | CRFBP-R2 block | RTF Ca sens act | Tn6 DDE ctr | DDE Tn6 confirm
Nc1cc(C(=O)O)ccc1Nc1ccccc1 | -2.8 | 18.3* | 0.9 | -0.7 | -1.3 | 1.6 | 6.2 | -4.8
CCOc1ccc(OCC)c(S(=O)(=O)n2cnc(C)c2)c1 | -3.7 | 16.3* | -1.4 | 2.8 | 5.6 | -0.5 | -3.0 | -7.6
CCCCCCCCN1CCS(=O)(=O)N(Cc2ccc(C)cc2)C(C(=O)OC)C1 (stereo not given) | 5.3 | 1.1 | nt | nt | nt | nt | nt | nt
O=C(Nc1ccc(OC(F)(F)F)cc1)Nc1c(-c2ccccc2)nc2ncccn12 | 2.5 | -10.6 | nt | nt | nt | nt | nt | nt
COc1ccc(C)c(NC(=O)[C@@H]2CCCN2S(=O)(=O)c2cccc3cccnc23)c1 | -2.8 | 4.4 | nt | nt | nt | nt | nt | nt
COc1ccc(NC(=O)N[C@H]2CC[C@@H](CC(=O)NC3CCC3)O[C@@H]2CO)cc1 | 5.2 | -6.8 | nt | nt | nt | nt | nt | nt
CCOC(=O)C1CCCN(c2c(NCCc3ccc(C)cc3)c(=O)c2=O)C1 (stereo not given) | 1.5 | 17.3* | -3.9 | -6.2 | -2.6 | -0.8 | 2.7 | -9.8
CCN(CC)c1ccc(N=C2C=CC(=O)C=C2NC(C)=O)cc1 | -5.0 | 20.0* | -2.1 | nt | -23.1 | nt | 4.2 | 54.2*
NC(=O)C1(N2CCCCC2)CCN(C(=O)CSc2nc3ccccc3s2)CC1 | 3.0 | 16.7* | -2.0 | -9.4 | -8.9 | 8.7 | 2.7 | 1.6
Cc1[nH]c2ccccc2c1SCC(=O)O | 0.6 | 0.9 | -0.8 | -23.4 | -1.6 | 3.8 | nt | nt

Screening data (PubChem)
